From ChEMBL document CHEMBL3393006, “A new iridoid, verbascoside and derivatives with inhibitory activity against Taq DNA polymerase” (Bioorg Med Chem Lett, 2015) come the findings set out here.

The source made the active and inactive calls. The calls are words filed in the database; no cut-off is given here.

Biological target in the first assay: not listed separately
Nature of the assay: (§1) Inhibition of Thermus aquaticus DNA polymerase by PCR analysis. A digest of the protocol: (§2)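 Taq DNA polymerase (2.5 U) run in PCR mix of 40 mM Tris-acetate pH 8.3, 15 mM MgCl2, […], 2.5 mM each dNTP. Compounds were dissolved in DMSO and tested at varying concentrations, with 1:2 serial dilutions. Cycling was 35 cycles: 95 °C 1 min, 56 °C annealing, 72 °C 90 s. Read-out was densitometry of ethidium bromide-stained agarose gel bands. IC50 was interpolated from plots of activity versus inhibitor concentration.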
On to `CC(C)(C)[Si](C)(C)OC[C@]12O[C@H]1[C@H](O[Si](C)(C)C(C)(C)C)[C@@H]1C=CO[C@@H](O[C@@H]3O[C@H](CO)[C@@H](O)[C@H](O)[C@H]3O)[C@@H]12`, for which half-maximal inhibition (IC50) was put at 78.1 µM.

`OCC1O[C@@H](O[C@@H]2OC=C[C@H]3[C@@H](O)[C@@H]4O[C@]4(CO)[C@@H]23)C(O)C(O)[C@@H]1O` (single isomer, unassigned): 21.6 µM corresponded to half-maximal inhibition (IC50).

`CC(C)(C)[Si](C)(C)OC[C@H]1O[C@@H](O[C@@H]2OC=C[C@H]3[C@@H](O[Si](C)(C)C(C)(C)C)[C@@H]4O[C@]4(CO[Si](C)(C)C(C)(C)C)[C@@H]23)[C@H](O)[C@@H](O)[C@@H]1O`: it took 5.57 µM to reach half-maximal inhibition (IC50).

For the next assay, the system named is Thermus aquaticus. The description is as §1. A digest of the protocol:
as §2
Regarding `CC(C)(C)[Si](OC[C@H]1O[C@@H](O[C@@H]2OC=C[C@H]3[C@@H](O[Si](c4ccccc4)(c4ccccc4)C(C)(C)C)[C@@H]4O[C@]4(CO[Si](c4ccccc4)(c4ccccc4)C(C)(C)C)[C@@H]23)[C@H](O)[C@@H](O)[C@@H]1O)(c1ccccc1)c1ccccc1`, the inhibition result is “inactive”.

For `CC(=O)OC[C@H]1O[C@@H](O[C@@H]2OC=C[C@H]3[C@@H](OC(C)=O)[C@@H]4O[C@]4(COC(C)=O)[C@@H]23)[C@H](OC(C)=O)[C@@H](OC(C)=O)[C@@H]1OC(C)=O`, the inhibition result was “inactive”.

Turning to `CC(C)(C)[Si](OC[C@H]1O[C@@H](O[C@@H]2OC=C[C@H]3[C@@H](O[Si](c4ccccc4)(c4ccccc4)C(C)(C)C)[C@@H]4O[C@]4(CO[Si](c4ccccc4)(c4ccccc4)C(C)(C)C)[C@@H]23)[C@H](O)[C@@H](O[Si](c2ccccc2)(c2ccccc2)C(C)(C)C)[C@@H]1O)(c1ccccc1)c1ccccc1`, the inhibition result is “inactive”.

As for `O=C(OC[C@H]1O[C@@H](O[C@@H]2OC=C[C@H]3[C@@H](OC(=O)c4ccccc4)[C@@H]4O[C@]4(COC(=O)c4ccccc4)[C@@H]23)[C@H](O)[C@@H](OC(=O)c2ccccc2)[C@@H]1OC(=O)c1ccccc1)c1ccccc1`, the inhibition result is “inactive”.

In the case of `CC(=O)OC[C@H]1O[C@@H](O[C@@H]2OC=C[C@H]3[C@@H](OC(C)=O)[C@@H]4O[C@]4(COC(C)=O)[C@@H]23)[C@H](O)[C@@H](O)[C@@H]1O`, the inhibition result was “inactive”.

For the molecule `CC(=O)OC[C@]12O[C@H]1[C@H](O)[C@@H]1C=CO[C@@H](O[C@@H]3O[C@H](CO)[C@@H](O)[C@H](O)[C@H]3O)[C@@H]12`, the inhibition entry is “inactive”.
